Source: article PMC5116011 (The Journal of antibiotics, 2016)
≈ marks a conversion by molar mass, not a printed value. Like-named read-outs stand apart in the source and are kept apart here.

Columns and labels:
[1] = tested on: P. aeruginosa PA01; assay: MIC, microbroth dilution in Mueller-Hinton broth; type: cell-based, Pseudomonas aeruginosa; conditions: for MIC PA MH+BP/CCCP / MIC PA +: P. aeruginosa PA01; for MIC PA MH+BP/CCCP: MH broth with 30 µg/ml 2,2′-bipyridyl and 50 µg/ml CCCP; for MIC PA +: with clavulanic acid (6µg/ml); for MIC: Pseudomonas aeruginosa
[2] = tested on: E. coli BW25113; assay: MIC, microbroth dilution in Mueller-Hinton broth; type: cell-based, Escherichia coli; conditions: for MIC EC MH+BP/CCCP: MH broth with 30 µg/ml 2,2′-bipyridyl and 50 µg/ml CCCP; for MIC EC +: with clavulanic acid (6µg/ml); for MIC: Escherichia coli, BW25113, read-out: MIC EC, E. coli BW25113
[3] = tested on: P. vulgaris ATCC 33420; assay: MIC, microbroth dilution in Mueller-Hinton broth; type: cell-based; conditions: Proteus vulgaris, ATCC33420, read-out: MIC PV
[4] = tested on: B. anthracis sterne; assay: microbe, parasite or virus in culture; type: cell-based; conditions: Bacillus anthracis, read-out: MIC BA
[5] = tested on: S. pneumoniae R6; assay: MIC, microbroth dilution in Mueller-Hinton broth; type: cell-based; conditions: Streptococcus pneumoniae, R6, read-out: MIC SP
In short: (§1)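 CLSI broth microdilution in cation-adjusted Mueller-Hinton broth. Inocula were grown from MH agar colonies in MH broth, with a final inoculum of 10^5 CFU/ml. Test compound final range was 200–0.2 µg/ml, incubated 37°C for 18–20 h. MIC was the lowest concentration preventing visible growth. Runs were at least duplicate, and the mean MIC was reported.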

[6] = tested on: P. mirabilis ATCC 25933; assay: MIC, microbroth dilution in Mueller-Hinton broth; type: cell-based; conditions: Proteus mirabilis, ATCC25933, read-out: MIC PM
[7] = tested on: S. aureus -ATCC29213 (MSSA); assay: MIC, microbroth dilution in Mueller-Hinton broth; type: cell-based; conditions: Staphylococcus aureus, read-out: MIC MSSA
In short: as §1

[8] = tested on: S. aureus NRS 70 (MRSA); assay: MIC, microbroth dilution in Mueller-Hinton broth; type: cell-based; conditions: Staphylococcus aureus, MRSA|NRS70, read-out: MIC MRSA
In short: as §1

[9] = tested on: S. pyogenes ATCC700294; assay: MIC, microbroth dilution in Mueller-Hinton broth; type: cell-based; conditions: Streptococcus pyogenes, ATCC700294, read-out: MIC SPy
In short: as §1

[10] = tested on: E. faecalis ATCC33186; assay: MIC, microbroth dilution in Mueller-Hinton broth; type: cell-based; conditions: Enterococcus faecalis, ATCC33186, read-out: MIC EF
In short: as §1

[11] = tested on: E. coli BW25113 ΔtolC derivative JW5503-1; assay: MIC, microbroth dilution in Mueller-Hinton broth; type: cell-based, Escherichia coli; conditions: for MIC: Escherichia coli
[12] = tested on: E. coli BW25113 ΔampC derivative JW4111-2; type: cell-based, Escherichia coli; conditions: for MIC: Escherichia coli, BW25113, read-out: MIC ECΔampC −
[13] = tested on: B. subtilis ATCC23857; assay: MIC, microbroth dilution in Mueller-Hinton broth; type: cell-based; conditions: Bacillus subtilis, ATCC23857, read-out: MIC BS
In short: as §1

[14] = BW25113, read-out: MIC ECΔtolC MH
[15] = BW25113, read-out: MIC ECΔtolC MH+BP

SMILES | MIC PA MH+BP/CCCP [1] | MIC PA + [1] | MIC ([1]; PA01, read-out: MIC PA) | MIC ([1]; PA01, read-out: MIC PA MH) | MIC ([1]; PA01, read-out: MIC PA MH+BP) | MIC ([1]; PA01, read-out: MIC PA MH+CCCP) | MIC ([1]; PA01, read-out: MIC PA −) | MIC EC MH+BP/CCCP ([2]; E. coli BW25113) | MIC EC + ([2]; E. coli BW25113) | MIC ([2]; Mueller-Hinton broth (Table 2)) | MIC [3] | MIC [4] | MIC [5] | MIC [6] | MIC [7] | MIC [8] | MIC [9] | MIC [10] | MIC ECΔtolC MH+BP/CCCP [11] | MIC ECΔtolC MH+CCCP [11] | further results
CC1(C)SC2C(NC(=O)C(NC(=O)C3=C(O)C(Cc4ccco4)NC3=O)c3ccccc3)C(=O)N2C1C(=O)O (stereo not drawn) [Compound 3002] | 3.13 mg/L (≈ 5.64 µM) | 3.13 mg/L | 12.5 mg/L (≈ 22.5 µM) | 12.5 mg/L (≈ 22.5 µM) | 12.5 mg/L (≈ 22.5 µM) | 6.25 mg/L (≈ 11.3 µM) | 12.5 mg/L (≈ 22.5 µM) | 1.56 mg/L (≈ 2.81 µM) | 6.25 mg/L | 6.25 to 12.5 mg/L (≈ 11.3 to 22.5 µM) | 25 mg/L (≈ 45.1 µM) | 3.13 mg/L (≈ 5.64 µM) | 0.39 mg/L (≈ 0.703 µM) | 1.56 mg/L (≈ 2.81 µM) | 0.78 mg/L (≈ 1.41 µM) | 50 mg/L (≈ 90.2 µM) | 0.39 mg/L (≈ 0.703 µM) | 25 mg/L (≈ 45.1 µM) | 0.78 mg/L (≈ 1.41 µM) | 1.56 mg/L (≈ 2.81 µM) | MIC EC ([2]; E. coli BW25113, Mueller-Hinton broth (Table 2)): 6.25 mg/L (≈ 11.3 µM); MIC ECΔampC + [12]: 6.25 mg/L; MIC [13]: 1.56 mg/L (≈ 2.81 µM)
CC(C)(C)OCC1NC(=O)C(C(=O)NC(C(=O)NC2C(=O)N3C2SC(C)(C)C3C(=O)O)c2ccccc2)=C1O (stereo not drawn) [Compound 1940] | 6.25 mg/L (≈ 11.1 µM) | 12.5 mg/L | 25 mg/L (≈ 44.6 µM) | 25 mg/L (≈ 44.6 µM) | 12.5 mg/L (≈ 22.3 µM) | 12.5 mg/L (≈ 22.3 µM) | 25 mg/L (≈ 44.6 µM) | 12.5 mg/L (≈ 22.3 µM) | 12.5 mg/L | 50 mg/L (≈ 89.2 µM) | 50 mg/L (≈ 89.2 µM) | 3.13 mg/L (≈ 5.58 µM) | 0.78 mg/L (≈ 1.39 µM) | 6.25 mg/L (≈ 11.1 µM) | 1.56 mg/L (≈ 2.78 µM) | 25 mg/L (≈ 44.6 µM) | 0.78 mg/L (≈ 1.39 µM) | 25 mg/L (≈ 44.6 µM) | 1.56 mg/L (≈ 2.78 µM) | 6.25 mg/L (≈ 11.1 µM) | MIC ([11]; BW25113, read-out: MIC ECΔtolC): 12.5 mg/L (≈ 22.3 µM); MIC [11, 14]: 12.5 mg/L (≈ 22.3 µM); MIC [11, 15]: 3.13 mg/L (≈ 5.58 µM); MIC [12]: 12.5 mg/L (≈ 22.3 µM); MIC ECΔampC + [12]: 6.25 mg/L; MIC [13]: 3.13 mg/L (≈ 5.58 µM)
CC1NC(=O)C(C(=O)NC(C(=O)NC2C(=O)N3C2SC(C)(C)C3C(=O)O)c2ccccc2)=C1O (stereo not drawn) [Compound 2746] | 12.5 mg/L (≈ 25.6 µM) | 25 mg/L | 50 mg/L (≈ 102 µM) | 50 mg/L (≈ 102 µM) | 50 mg/L (≈ 102 µM) | 12.5 mg/L (≈ 25.6 µM) | 50 mg/L (≈ 102 µM) | 12.5 mg/L (≈ 25.6 µM) | 50 mg/L | 200 mg/L (≈ 409 µM) | 100 mg/L (≈ 205 µM) | 1.56 mg/L (≈ 3.19 µM) | 0.39 mg/L (≈ 0.798 µM) | 3.13 mg/L (≈ 6.41 µM) | 1.56 mg/L (≈ 3.19 µM) | 50 mg/L (≈ 102 µM) | 0.39 mg/L (≈ 0.798 µM) | 25 mg/L (≈ 51.2 µM) | 1.56 mg/L (≈ 3.19 µM) | 3.13 mg/L (≈ 6.41 µM) | MIC [11, 15]: 6.25 mg/L (≈ 12.8 µM); MIC [12]: 50 mg/L (≈ 102 µM); MIC ECΔampC + [12]: 25 mg/L; MIC [13]: 3.13 mg/L (≈ 6.41 µM)
CN1CC(O)=C(C(=O)NC(C(=O)NC2C(=O)N3C2SC(C)(C)C3C(=O)O)c2ccccc2)C1=O (stereo not drawn) [Compound 2742] | 6.25 mg/L (≈ 12.8 µM) | 12.5 mg/L | 25 mg/L (≈ 51.2 µM) | 25 mg/L (≈ 51.2 µM) | 12.5 mg/L (≈ 25.6 µM) | 12.5 mg/L (≈ 25.6 µM) | 25 mg/L (≈ 51.2 µM) | 12.5 mg/L (≈ 25.6 µM) | 25 mg/L | 100 mg/L (≈ 205 µM) | 100 mg/L (≈ 205 µM) | 6.25 mg/L (≈ 12.8 µM) | 1.56 mg/L (≈ 3.19 µM) | 6.25 mg/L (≈ 12.8 µM) | 1.56 mg/L (≈ 3.19 µM) | 100 mg/L (≈ 205 µM) | 1.56 mg/L (≈ 3.19 µM) | 25 mg/L (≈ 51.2 µM) | 1.56 mg/L (≈ 3.19 µM) | 6.25 mg/L (≈ 12.8 µM) | MIC ([11]; BW25113, read-out: MIC ECΔtolC): 12.5 mg/L (≈ 25.6 µM); MIC [11, 14]: 12.5 mg/L (≈ 25.6 µM); MIC [11, 15]: 6.25 mg/L (≈ 12.8 µM); MIC [12]: 25 mg/L (≈ 51.2 µM); MIC ECΔampC + [12]: 12.5 mg/L; MIC [13]: 3.13 mg/L (≈ 6.41 µM)
